According to ChEMBL document CHEMBL1138232, “Optimization of naphthalimide-imidazoacridone with potent antitumor activity leading to clinical candidate (HKH40A, RTA 502)” (J Med Chem, 2007):

Columns and labels:
SK-MEL-28 = experiment: Antitumor activity against human SK-MEL-28 cells after 48 hrs; format: functional; settings: SK-MEL-28, 48 h
Outline: (§1)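 Tested in the NCI 60 human tumour cell line screen, with continuous drug exposure for 48 h. Values include LC50 derived from the screen.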

SK-MEL-5 = experiment: Antitumor activity against human SK-MEL-5 cells after 48 hrs; format: functional; settings: SK-MEL-5, 48 h; outline: as §1
PC-3 = experiment: Antitumor activity against PC3 cells expressing mutated p53; format: functional, cell-based; settings: Homo sapiens
Outline: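 Compounds tested as tri(methanesulfonate) salts, soluble in water and dilute buffers. Human tumour cells carrying wild-type or mutated p53 were exposed for 5 days, and viability was read by MTT assay. GI50, TGI and LC50 were calculated from the MTT data. Values are means ± SD of at least three independent experiments, with coefficients of variation of 10–20%.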

HCT-116 = experiment: Cell cycle arrest in HCT116 cells assessed as accumulation at G2/M phase at 50 nM after 72 hrs; format: functional, Homo sapiens
Outline: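 HCT116 cells exposed to 50 nM drug for 72 h, then cell-cycle distribution analysed. Sub-G1, G1, S and G2/M fractions reported as percent of cells, with untreated control cells for comparison.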

COLO 205 = experiment: Antitumor activity against human COLO205 cells after 48 hrs; format: functional; settings: COLO 205, 48 h; outline: as §1
UO-31 = experiment: Antitumor activity against human UO31 cells after 48 hrs; format: functional; settings: UO-31, 48 h
Outline: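 NCI 60 human tumour cell line screen; 48 h continuous drug exposure. Compounds tested as tri(methanesulfonate) salts, soluble in water and dilute buffers. Dilute solutions are light-sensitive and adsorb to glass or quartz.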

[1] = read-out: Log LC50 (the source's name) (converted)

Structure (SMILES): COc1ccc2c(c1)c(=O)c1c(NCCCN3CCN(CCCN4C(=O)c5cccc6cc([N+](=O)[O-])cc(c56)C4=O)CC3)ccc3ncn2c31.CS(=O)(=O)O
- GI50 (SK-MEL-28): 5.5 nM
- CC50 (SK-MEL-28; [1]): > 1000 nM
- TGI (SK-MEL-28; read-out: Log TGI (converted)): 933 nM
- GI50 (SK-MEL-5): 4.9 nM
- CC50 (SK-MEL-5; [1]): 871 nM
- TGI (SK-MEL-5; read-out: Log TGI (converted)): 43.6 nM
- IC50 (PC-3): 45 nM
- Activity (HCT-116): 27.1%
- GI50 (COLO 205): 6.31 nM
- CC50 (COLO 205; [1]): > 1000 nM
- TGI (COLO 205; read-out: Log TGI (converted)): > 1000 nM
- GI50 (UO-31): 2.69 nM
- CC50 (UO-31; [1]): > 1000 nM
- TGI (UO-31; read-out: Log TGI (converted)): 17.8 nM
